≈ marks a conversion by molar mass, not a printed value.

What all share (type): functional
In assay [1] the test system is Enterococcus faecalis. Description: Antibacterial activity was determined against gram positive organism, Streptococcus faecalis MGH-2. The conditions noted are these: Enterococcus faecalis; read-out: MIC. A digest of the protocol: (§1)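 MIC (µg/mL) by standard microtitration against a panel of 10 Gram-positive and Gram-negative organisms; values averaged from multiple experiments.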

Assay [2] deals with Staphylococcus aureus. Description: Antibacterial activity was determined against gram positive organism, Staphylococcus aureus UC76. A digest of the protocol:
as §1

The subject of assay [3] is Streptococcus pyogenes. Kind of assay: Antibacterial activity was determined against gram positive organism, Streptococcus pyogenes C203. The conditions noted are these: Streptococcus pyogenes; read-out: MIC. A digest of the protocol: as §1
The subject of assay [4] is Staphylococcus aureus. Kind of assay: Antibacterial activity was determined against gram positive organism, Staphylococcus aureus H228. The conditions noted are these: Staphylococcus aureus; read-out: MIC. Put shortly: as §1
Assay [5] has as its system Streptococcus pneumoniae. Kind of assay: Antibacterial activity was determined against gram positive organism, Streptococcus pneumoniae SV-1. The conditions noted are these: Streptococcus pneumoniae; read-out: MIC. Put shortly: as §1
Assay [6] deals with Pseudomonas aeruginosa. Kind of assay: Antibacterial activity was determined against gram negative organism, Pseudomonas aeruginosa UI-18. The conditions noted are these: Pseudomonas aeruginosa; read-out: MIC. A digest of the protocol:
as §1

For assay [7], the target named is DNA gyrase (Escherichia coli) (UniProt P0AES6+P0AES4). Kind of assay: Minimum inhibitory concentration against Escherichia coli DNA-gyrase in supercoiling assay.
Assay [8] has as its system Bacteria. Kind of assay: MIC ratio measured as the mean MICs of gram-negative bacteria. Put shortly:
(§2)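 Geometric mean of the microtitration MICs (µg/mL) over the Gram-negative organisms, and separately over the Gram-positive organisms, of the 10-strain panel; individual MICs averaged from multiple experiments.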

Assay [9] concerns Klebsiella pneumoniae. Kind of assay: Antibacterial activity was determined against gram negative organism, Klebsiella pneumoniae MGH-2. The conditions noted are these: Klebsiella pneumoniae; read-out: MIC. A digest of the protocol:
as §1

In assay [10] the test system is Bacteria. Description: Antibacterial activity was determined against gram negative organism, Providencia rettgeri. M1771. The conditions noted are these: Bacteria; read-out: MIC. A digest of the protocol:
as §1

Assay [11] concerns Bacteria. Kind of assay: MIC ratio measured as the mean MICs of gram-positive bacteria. A digest of the protocol:
as §2

The test system of assay [12] is Escherichia coli. Kind of assay: Antibacterial activity was determined against gram negative organism, Escherichia coli vogel. The conditions noted are these: Escherichia coli; read-out: MIC. A digest of the protocol: as §1
Assay [13] deals with Enterobacter cloacae. Description: Antibacterial activity was determined against gram negative organism, Enterobacter cloacae MA2646. The conditions noted are these: Enterobacter cloacae; read-out: MIC.
Setting [14] is: Staphylococcus aureus, read-out: MIC.

With `CCn1cc(C(=O)O)c(=O)c2c(N)c(F)c(N3CCNCC3)c(F)c21`, the MIC in assay [1] amounted to 1.6 µg/mL (≈ 4.54 µM); in [2] (setting [14]) it was 0.2 µg/mL (≈ 0.568 µM); in assay [3], 3.1 µg/mL (≈ 8.8 µM); in [4], 1.6 µg/mL (≈ 4.54 µM); in assay [5], 1.6 µg/mL (≈ 4.54 µM); in assay [6], 0.8 µg/mL (≈ 2.27 µM). Moreover, the MIC in assay [7] was found to be 2.5 µg/mL (≈ 7.1 µM); in assay [9], 0.2 µg/mL (≈ 0.568 µM); in [10], 0.4 µg/mL (≈ 1.14 µM); in assay [12], 0.1 µg/mL (≈ 0.284 µM); in [13] it was 0.2 µg/mL (≈ 0.568 µM). In assay [8], the Geometric mean MIC over Gram-negative bacteria (µg/mL) worked out at 0.26. For the same compound, the “Geometric mean MIC over Gram-positive bacteria (µg/mL)” value in assay [11] amounted to 1.15.
Take `CCn1cc(C(=O)O)c(=O)c2cc(F)c(N3CCC(N)C3)c(Cl)c21` (stereo not given): the MIC in assay [1] is 0.4 µg/mL (≈ 1.13 µM); in [2], 0.1 µg/mL (≈ 0.283 µM); in assay [3], 0.4 µg/mL (≈ 1.13 µM); in assay [4], 0.4 µg/mL (≈ 1.13 µM); in [5], 0.4 µg/mL (≈ 1.13 µM); in assay [6], 0.8 µg/mL (≈ 2.26 µM). Moreover, the MIC in assay [7] turned out to be 2.5 µg/mL (≈ 7.07 µM); in assay [9], 0.1 µg/mL (≈ 0.283 µM); in assay [10], 0.2 µg/mL (≈ 0.565 µM); in assay [12], 0.05 µg/mL (≈ 0.141 µM); in assay [13] it was 0.05 µg/mL (≈ 0.141 µM). Further, the Geometric mean MIC over Gram-negative bacteria (µg/mL) in assay [8] worked out at 0.13. Further, the “Geometric mean MIC over Gram-positive bacteria (µg/mL)” value in [11] was 0.3.
Turning to `CCn1cc(C(=O)O)c(=O)c2c(O)c(F)c(N3CCNC(C)C3)c(F)c21` (stereo not given), the MIC in assay [1] came to 12.5 µg/mL (≈ 34 µM); in [2] (setting [14]) it was 1.6 µg/mL (≈ 4.36 µM); in assay [3], 12.5 µg/mL (≈ 34 µM); in assay [4] it was 6.3 µg/mL (≈ 17.1 µM); in [5] it was 12.5 µg/mL (≈ 34 µM); in assay [6] it was 12.5 µg/mL (≈ 34 µM). Besides, the MIC in assay [7] was 5 µg/mL (≈ 13.6 µM); in [9], 0.8 µg/mL (≈ 2.18 µM); in [10], 1.6 µg/mL (≈ 4.36 µM); in [12], 0.4 µg/mL (≈ 1.09 µM); in assay [13] it was 0.4 µg/mL (≈ 1.09 µM).
As for `CCn1cc(C(=O)O)c(=O)c2c(O)c(F)c(N3CCNCC3)c(F)c21`, the MIC stood at 25 µg/mL (≈ 70.8 µM) in assay [1]; 1.6 µg/mL (≈ 4.53 µM) in assay [2] (setting [14]); 25 µg/mL (≈ 70.8 µM) in assay [3]; 12.5 µg/mL (≈ 35.4 µM) in [4]; 25 µg/mL (≈ 70.8 µM) in assay [5]; 1.6 µg/mL (≈ 4.53 µM) in assay [6]. In addition, the MIC in assay [7] turned out to be 5 µg/mL (≈ 14.2 µM); in [9], 0.8 µg/mL (≈ 2.26 µM); in assay [10], 1.6 µg/mL (≈ 4.53 µM); in assay [12], 0.4 µg/mL (≈ 1.13 µM); in assay [13] it was 0.4 µg/mL (≈ 1.13 µM). For the same compound, the Geometric mean MIC over Gram-negative bacteria (µg/mL) in assay [8] amounted to 0.8. For the same compound, the “Geometric mean MIC over Gram-positive bacteria (µg/mL)” value in assay [11] is recorded as 12.56.
In the case of `CCNCC1CCN(c2c(F)c(N)c3c(=O)c(C(=O)O)cn(CC)c3c2Cl)C1` (stereo not given), the MIC in assay [1] amounted to 1.6 µg/mL (≈ 3.89 µM); in assay [2] (setting [14]), 0.4 µg/mL (≈ 0.974 µM); in assay [3], 6.3 µg/mL (≈ 15.3 µM); in assay [4], 1.6 µg/mL (≈ 3.89 µM); in assay [5] it was 1.6 µg/mL (≈ 3.89 µM); in assay [6], 25 µg/mL (≈ 60.8 µM). The MIC in assay [7] was 2.5 µg/mL (≈ 6.08 µM); in assay [9] it was 6.3 µg/mL (≈ 15.3 µM); in assay [10], 12.5 µg/mL (≈ 30.4 µM); in assay [12], 1.6 µg/mL (≈ 3.89 µM); in assay [13], 3.1 µg/mL (≈ 7.54 µM). Also, the Geometric mean MIC over Gram-negative bacteria (µg/mL) in [8] was found to be 6.28. Further, in [11], the “Geometric mean MIC over Gram-positive bacteria (µg/mL)” value came out at 1.59.
`NC1CCN(c2c(F)cc3c(=O)c(C(=O)O)cn(C4CC4)c3c2Cl)C1` (stereo in doubt; 1f-4) returned an MIC in assay [7] of 0.25 µg/mL (≈ 0.683 µM). The Geometric mean MIC over Gram-negative bacteria (µg/mL) in [8] was 0.057.
Turning to `CCn1cc(C(=O)O)c(=O)c2c(N)c(F)c(N3CCC(N)C3)c(F)c21` (stereo not given), the MIC in assay [1] was determined as 0.8 µg/mL (≈ 2.27 µM); in [2] (setting [14]) it was 0.2 µg/mL (≈ 0.568 µM); in assay [3] it was 0.8 µg/mL (≈ 2.27 µM); in assay [4], 0.4 µg/mL (≈ 1.14 µM); in assay [5], 0.8 µg/mL (≈ 2.27 µM); in assay [6] it was 1.6 µg/mL (≈ 4.54 µM). For the same compound, the MIC in assay [7] was 2.5 µg/mL (≈ 7.1 µM); in assay [9], 0.2 µg/mL (≈ 0.568 µM); in assay [10] it was 0.4 µg/mL (≈ 1.14 µM); in assay [12], 0.1 µg/mL (≈ 0.284 µM); in [13], 0.2 µg/mL (≈ 0.568 µM). The Geometric mean MIC over Gram-negative bacteria (µg/mL) in assay [8] was 0.3. The “Geometric mean MIC over Gram-positive bacteria (µg/mL)” value in [11] is given as 0.53.
The compound `NC1CCN(c2c(F)cc3c(=O)c(C(=O)O)cn(C4CC4)c3c2Cl)C1` (stereo in doubt; 1h-4) displayed an MIC in [7] of 0.5 µg/mL (≈ 1.37 µM). For the same compound, the Geometric mean MIC over Gram-negative bacteria (µg/mL) in assay [8] was 0.029.

Source of the values: ChEMBL document CHEMBL1125826, “Synthesis and biological activity of 5-amino- and 5-hydroxyquinolones, and the overwhelming influence of the remote N1-substituent in determining the structure-activity relationship” (1991).
